Data as given in article PMC3026963 (The Biochemical journal, 2010).

Key:
[1] = target: CK2α catalytic subunit (Homo sapiens, UniProt P68400); assay: In vitro phosphorylation assay of CK2α with peptide substrate RRRADDSDDDDD; type: biochemical
How it was run: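 Activity is expressed as % of no-peptide control, as the mean of at least three independent experiments. Full-length murine NBD1ΔF508 (389–673) tests were run at 350 μM ATP.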

[2] = system: CK2 holoenzyme; assay: CK2 holoenzyme activity towards protein and peptide substrates; type: biochemical, human; settings: results not shown
How it was run: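 Recombinant human CK2α and CK2β expressed in E. coli; holoenzyme formed by pre-incubating CK2α with 10-fold molar excess of CK2β. Radiolabel incorporation was measured; at least three independent experiments were averaged.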

Chain of CK2α catalytic subunit (P68400 whole entry): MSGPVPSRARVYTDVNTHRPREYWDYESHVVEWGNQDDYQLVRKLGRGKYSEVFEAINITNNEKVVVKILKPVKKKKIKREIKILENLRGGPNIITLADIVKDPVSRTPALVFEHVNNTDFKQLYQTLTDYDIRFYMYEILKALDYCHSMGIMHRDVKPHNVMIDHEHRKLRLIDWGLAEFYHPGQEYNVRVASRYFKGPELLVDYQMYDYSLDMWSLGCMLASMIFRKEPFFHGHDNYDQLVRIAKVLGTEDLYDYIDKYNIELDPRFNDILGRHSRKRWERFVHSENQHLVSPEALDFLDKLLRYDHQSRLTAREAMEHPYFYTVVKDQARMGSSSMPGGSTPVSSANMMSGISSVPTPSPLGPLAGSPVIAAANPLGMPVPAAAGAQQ

B1: NBD1ΔF508: purified ΔF508 mutated recombinant murine NBD1 (nucleotide-binding domain 1 of CFTR; sequence 389–673) (protein)
chain: TTGIIMENVTAFWEEGFGELLEKVQQSNGDRKHSSDENNVSFSHLCLVGNPVLKNINLNIEKGEMLAITGSTGSGKTSLLMLILGELEASEGIIKHSGRVSFCSQFSWIMPGTIKENIIGVSYDEYRYKSVVKACQLQQDITKFAEQDNTVLGEGGVTLSGGQRARISLARAVYKDADLYLLDSPFGYLDVFTEEQVFESCVCKLMANKTRILVTSKMEHLRKADKILILHQGSSYFYGTFSELQSLRPDFSSKLMGYDTFDQFTEERRSSILTETLRRFSVDD
Q: What does the source list for B1?
A: effect on inhibition of CK2α by the ΔF508 peptide ([1]; 50 μM NBD1ΔF508, 350 μM ATP): abrogates the inhibitory efficacy of the ΔF508 peptide; inhibition of CK2α by the full-length protein ([1]; concentration raised up to 20 μM, results not shown): no significant inhibition; effect on CK2 holoenzyme [2]: no appreciable effect
